Measured values: ChEMBL document CHEMBL1125212, “Dual-action cephalosporins: cephalosporin 3'-quinolone carbamates” (J Med Chem, 1991)
Values after ≈ are worked out from the molar mass of the structure shown.

How the values were obtained:
Escherichia coli [1] = test: The compound was evaluated for the inhibition of [14C]- Pen G binding to Escherichia coli UB1005 PBP3 60 kDa.; assay type: functional
How it was run: (§1)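 Penicillin-binding protein assay using solubilized membranes from sonicated E. coli UB1005. Binding was read as inhibition of [14C]penicillin G binding to the PBPs.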

Escherichia coli [2] = test: The compound was evaluated for the inhibition of [14C]- Pen G binding to Escherichia coli UB1005 PBP2 66 kDa.; assay type: functional; how it was run: as §1
Escherichia coli [3] = test: The compound was evaluated for the inhibition of [14C]- Pen G binding to Escherichia coli UB1005 PBP1b 90 kDa.; assay type: functional; how it was run: as §1
Escherichia coli [4] = test: Minimum inhibitory concentration for inhibition of [14C]- Pen G binding to Escherichia coli UB1005.; assay type: functional; how it was run: as §1
Escherichia coli [5] = test: The compound was evaluated for the inhibition of [14C]- Pen G binding to Escherichia coli UB1005 PBP1a 90 kDa.; assay type: functional; how it was run: as §1
Escherichia coli [6] = test: The compound was tested in vitro for minimum inhibitory concentration against Escherichia coli 257; assay type: functional
How it was run: (§2)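 Agar dilution on Mueller-Hinton agar using 2-fold serial dilutions, giving final 128 to 0.0156 μg/mL (extended to 0.000977 μg/mL where needed). Inoculum was overnight broth culture diluted 100-fold, about 3×10^4 CFU/spot, applied by replicator. MIC read after overnight incubation at 36 °C.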

Streptococcus pneumoniae [7] = test: The compound was tested in vitro for minimum inhibitory concentration against Streptococcus pneumoniae 6301; assay type: functional
How it was run: (§3)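 Streptococci tested by agar dilution on brain heart infusion agar with 20 units/mL bovine liver catalase. Final drug range 128 to 0.0156 μg/mL by 2-fold steps, extended to 0.000977 μg/mL when required. Inoculum about 3×10^4 CFU/spot from overnight broth diluted 100-fold. MIC after overnight incubation at 36 °C.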

Enterobacter cloacae = test: The compound was tested in vitro for minimum inhibitory concentration against Enterobacter cloacae P99; assay type: functional
Mus musculus [8] = species: Mus musculus; test: Effective dose against mouse infected with Staphylococcus aureus 753 (MR) (LDs-6); assay type: functional
How it was run: (§4)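 Mouse protection test in CD1 Swiss albino mice (18-20 g) given an intraperitoneal challenge (0.5 mL of diluted culture), expressed as a multiple of LD50. A single subcutaneous dose of 1.0 mL test solution was given at the dorsal neck base within 5 min of infection. Dose range 250 to 0.05 mg/kg. Six mice per group. ED50 (protective dose) by Reed-Muench.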

Escherichia coli [9] = test: Minimum inhibitory concentration for inhibition of [14C]- Pen G binding to Escherichia coli UB1005; assay type: functional
How it was run: (§5)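 Membranes from sonicated E. coli UB1005 were solubilized. Binding to penicillin-binding proteins was measured as inhibition of [14C]penicillin G binding.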

Escherichia coli [10] = test: The compound was evaluated for the inhibition of [14C]- Pen G binding to Escherichia coli UB1005 penicillin-binding protein 3 60 kDa.; how it was run: as §5
Pseudomonas aeruginosa [11] = test: The compound was tested in vitro for minimum inhibitory concentration against Pseudomonas aeruginosa 18S/H; assay type: functional; how it was run: as §2
Staphylococcus aureus [12] = test: (§6) The compound was tested in vitro for minimum inhibitory concentration against Staphylococcus aureus smith; assay type: functional
How it was run: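 Agar dilution MIC on Mueller-Hinton agar. Compounds were serially diluted 2-fold in water; final agar concentrations ran from 128 to 0.0156 μg/mL, extended to 0.000977 μg/mL for very active compounds. Spots were inoculated by replicator with overnight broth cultures diluted 100-fold, about 3×10^4 CFU/spot. MIC was read after overnight incubation at 36 °C.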

Staphylococcus aureus [13] = test: (§7) The compound was tested in vitro for minimum inhibitory concentration against Staphylococcus aureus 753; assay type: functional, staphylococcus aureus smith; how it was run: as §2
Enterococcus faecalis = test: The compound was tested in vitro for minimum inhibitory concentration against Enterococcus faecalis ATCC 29212; assay type: functional; how it was run: as §2
Proteus vulgaris = test: The compound was tested in vitro for minimum inhibitory concentration against Proteus vulgaris 1028 BC; assay type: functional
How it was run: (§8)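 Proteus MICs by agar dilution on Mueller-Hinton medium containing 3% agar. Serial 2-fold dilutions gave final 128 to 0.0156 μg/mL (further to 0.000977 μg/mL). Inoculum was overnight broth diluted 100-fold, about 3×10^4 CFU/spot. Plates read after overnight incubation at 36 °C.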

Streptococcus pyogenes = test: The compound was tested in vitro for minimum inhibitory concentration against Streptococcus pyogenes; assay type: functional; how it was run: as §3
Escherichia coli [14] = test: The compound was tested in vitro for minimum inhibitory concentration against Escherichia coli ATCC 25922; assay type: functional; how it was run: as §2
Citrobacter freundii = test: The compound was tested in vitro for minimum inhibitory concentration against Citrobacter Freundii BS-16; assay type: functional; how it was run: as §2
Mus musculus [15] = species: Mus musculus; test: (§9) Effective dose against mouse infected with Pseudomonas aeruginosa 8780 (LDs-240); assay type: functional
How it was run: (§10)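 CD1 Swiss albino mice (18-20 g) infected intraperitoneally with 0.5 mL of diluted bacterial suspension. Challenge expressed as a multiple of LD50. Drug given subcutaneously at the dorsal neck base within 5 min of infection (1.0 mL), with a second treatment 3 h after infection. Dose range 250 to 0.05 mg/kg. Six mice per group. ED50 by the Reed-Muench method.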

Serratia marcescens = test: The compound was tested in vitro for minimum inhibitory concentration against Serratia marcescens 1071; assay type: functional; how it was run: as §2
Escherichia coli [16] = test: The compound was evaluated for the inhibition of [14C]- Pen G binding to Escherichia coli UB1005 penicillin-binding protein 1a 90 kDa.; how it was run: as §5
Escherichia coli [17] = test: The compound was evaluated for the inhibition of [14C]- Pen G binding to Escherichia coli UB1005 penicillin-binding protein 2 66 kDa.; how it was run: as §5
Proteus mirabilis = test: The compound was tested in vitro for minimum inhibitory concentration against Proteus mirabilis 90; assay type: functional; how it was run: as §8
Escherichia coli [18] = test: The compound was tested in vitro for minimum inhibitory concentration against Escherichia coli TEM-1; assay type: functional; how it was run: as §2
Staphylococcus aureus [19] = test: The compound was tested in vitro for minimum inhibitory concentration against Staphylococcus aureus 67-0; assay type: functional; how it was run: as §2
Klebsiella pneumoniae = test: The compound was tested in vitro for minimum inhibitory concentration against Klebsiella pneumoniae A; assay type: functional; how it was run: as §2
Micrococcus luteus = test: The compound was tested in vitro for minimum inhibitory concentration against Micrococcus luteus ATCC 9341; assay type: functional; how it was run: as §2
Pseudomonas aeruginosa [20] = test: The compound was tested in vitro for minimum inhibitory concentration against Pseudomonas aeruginosa 8780; assay type: functional; how it was run: as §2
Escherichia coli [21] = test: The compound was evaluated for the inhibition of [14C]- Pen G binding to Escherichia coli UB1005 penicillin-binding protein 1b 90 kDa.; how it was run: as §5
Mus musculus [22] = species: Mus musculus; test: (§11) Effective dose against mouse infected with Streptococcus pneumoniae 6301(LDs-5623); assay type: functional; how it was run: as §4
Staphylococcus aureus [23] = test: as §7; assay type: functional; how it was run: as §2
Staphylococcus aureus [24] = test: as §6; assay type: functional; how it was run: as §2; remark: listed apart in the source
Escherichia coli [25] = test: Inhibitory activity on replicative DNA biosynthesis in Escherichia coli H560 (permeabilised cells); assay type: functional, organism-based
How it was run: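 E. coli H560 cells permeabilized with toluene. ATP-dependent incorporation of [3H]thymidine into trichloroacetic acid-insoluble material was measured. IC50 taken as the concentration giving 50% inhibition.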

Escherichia coli [26] = test: Minimum inhibitory concentration required to inhibit the activity of Escherichia coli UB1005; assay type: functional; how it was run: as §2
Escherichia coli [27] = test: Minimum inhibitory concentration required to inhibit the activity of Escherichia coli ATCC 25922; assay type: functional; how it was run: as §2
Pseudomonas aeruginosa [28] = test: as §9; assay type: functional; how it was run: as §10
Streptococcus pneumoniae [29] = test: as §11; assay type: functional; how it was run: as §4
Staphylococcus aureus [30] = test: animal or person; conditions: in Mus musculus

| Compound | Inhibitory concentration (Escherichia coli [1]) [µg/mL] | Inhibitory concentration (Escherichia coli [2]) [µg/mL] | Inhibitory concentration (Escherichia coli [3]) [µg/mL] | MIC (Escherichia coli [4]) [µg/mL] | Inhibitory concentration (Escherichia coli [5]) [µg/mL] | MIC (Escherichia coli [6]) [µg/mL] | MIC (Streptococcus pneumoniae [7]) [µg/mL] | MIC (Enterobacter cloacae) [µg/mL] | ED50 (Mus musculus [8]) [mg/kg] | MIC (Escherichia coli [9]) [µg/mL] | Inhibitory concentration (Escherichia coli [10]) [µg/mL] | MIC (Enterococcus faecalis) [µg/mL] | MIC (Proteus vulgaris) [µg/mL] | MIC (Streptococcus pyogenes) [µg/mL] | MIC (Citrobacter freundii) [µg/mL] | MIC (Serratia marcescens) [µg/mL] | MIC (Proteus mirabilis) [µg/mL] | MIC (Staphylococcus aureus [19]) [µg/mL] | MIC (Klebsiella pneumoniae) [µg/mL] | MIC (Micrococcus luteus) [µg/mL] | also measured |
| --- | --- | --- | --- | --- | --- | --- | --- | --- | --- | --- | --- | --- | --- | --- | --- | --- | --- | --- | --- | --- | --- |
| CC(C)(O/N=C(\C(=O)N[C@@H]1C(=O)N2C(C(=O)[O-])=C(C[n+]3ccccc3)CS[C@H]12)c1csc(N)n1)C(=O)O [CEFTAZIDIME] | 0.5 | > 100 | 10 | 0.1 (≈ 0.183 µM) | 10 | – | – | – | – | – | – | – | – | – | – | – | – | – | – | – | – |
| CO/N=C(\C(=O)N[C@@H]1C(=O)N2C(C(=O)O)=C(COC(C)=O)CS[C@H]12)c1csc(N)n1 [CEFOTAXIME] | – | – | – | – | – | 0.031 (≈ 0.0681 µM) | < 0.016 | 64 (≈ 141 µM) | > 100 | 0.06 (≈ 0.132 µM) | < 0.1 | 0.25 (≈ 0.549 µM) | > 128 | < 0.016 | 32 (≈ 70.3 µM) | 32 (≈ 70.3 µM) | < 0.016 | > 128 | 0.031 (≈ 0.0681 µM) | 0.031 (≈ 0.0681 µM) | MIC (Pseudomonas aeruginosa [11]): 128 µg/mL (≈ 281 µM); MIC (Staphylococcus aureus [12]): 2 µg/mL (≈ 4.39 µM); MIC (Staphylococcus aureus [13]): > 128 µg/mL; MIC (Escherichia coli [14]): 0.063 µg/mL (≈ 0.138 µM); ED50 (Mus musculus [15]): > 100 mg/kg; Inhibitory concentration (Escherichia coli [16]): < 0.1 µg/mL; Inhibitory concentration (Escherichia coli [17]): 100 µg/mL; MIC (Escherichia coli [18]): 0.063 µg/mL (≈ 0.138 µM); MIC (Pseudomonas aeruginosa [20]): 16 µg/mL (≈ 35.1 µM); Inhibitory concentration (Escherichia coli [21]): 0.5 µg/mL; ED50 (Mus musculus [22]): 15 mg/kg |
| CO/N=C(\C(=O)N[C@@H]1C(=O)N2C(C(=O)O)=C(COC(=O)N3CCN(c4cc5c(cc4F)c(=O)c(C(=O)O)cn5C4CC4)CC3)CS[C@H]12)c1csc(N)n1 | – | – | – | – | – | 0.031 (≈ 0.0402 µM) | < 0.016 | < 0.016 | 28 | 0.5 (≈ 0.649 µM) | 0.5 | 0.25 (≈ 0.324 µM) | 0.063 (≈ 0.0817 µM) | < 0.016 | 0.125 (≈ 0.162 µM) | 0.25 (≈ 0.324 µM) | 0.063 (≈ 0.0817 µM) | 2 (≈ 2.59 µM) | 0.125 (≈ 0.162 µM) | 0.031 (≈ 0.0402 µM) | MIC (Staphylococcus aureus [23]): 2 µg/mL (≈ 2.59 µM); MIC (Pseudomonas aeruginosa [11]): 1 µg/mL (≈ 1.3 µM); MIC (Escherichia coli [14]): 0.031 µg/mL (≈ 0.0402 µM); MIC (Staphylococcus aureus [24]): 0.5 µg/mL (≈ 0.649 µM); ED50 (Mus musculus [15]): 33 mg/kg; Inhibitory concentration (Escherichia coli [16]): 100 µg/mL; Inhibitory concentration (Escherichia coli [17]): > 100 µg/mL; MIC (Escherichia coli [18]): 0.063 µg/mL (≈ 0.0817 µM); IC50 (Escherichia coli [25]): 0.9 µg/mL (≈ 1.17 µM); MIC (Pseudomonas aeruginosa [20]): 1 µg/mL (≈ 1.3 µM); MIC (Escherichia coli [26]): 0.5 µg/mL (≈ 0.649 µM); Inhibitory concentration (Escherichia coli [21]): 30 µg/mL; ED50 (Mus musculus [22]): 10 mg/kg; MIC (Escherichia coli [27]): 0.03 µg/mL (≈ 0.0389 µM) |
| CCN1CCN(C(=O)N[C@@H](C(=O)N[C@@H]2C(=O)N3C(C(=O)O)=C(CSc4nnnn4C)CS[C@H]23)c2ccc(O)cc2)C(=O)C1=O [CEFOPERAZONE] | < 0.1 | 2 | 10 | 1 (≈ 1.55 µM) | 10 | – | – | – | – | – | – | – | – | – | – | – | – | – | – | – | – |
| O=C(O)c1cn(C2CC2)c2cc(N3CCNCC3)c(F)cc2c1=O [CIPROFLOXACIN] | – | – | – | – | – | – | 1 (≈ 3.02 µM) | – | – | – | – | 1 (≈ 3.02 µM) | 0.016 (≈ 0.0483 µM) | 0.5 (≈ 1.51 µM) | 0.031 (≈ 0.0936 µM) | 0.063 (≈ 0.19 µM) | 0.063 (≈ 0.19 µM) | 0.5 (≈ 1.51 µM) | 0.25 (≈ 0.754 µM) | 2 (≈ 6.04 µM) | MIC (Staphylococcus aureus [13]): 0.25 µg/mL (≈ 0.754 µM); ED50 (Pseudomonas aeruginosa [28]): 3 mg/kg; IC50 (Escherichia coli [25]): 0.3 µg/mL (≈ 0.905 µM); ED50 (Streptococcus pneumoniae [29]): > 50 mg/kg; ED50 (Staphylococcus aureus [30]): 2 mg/kg |
